An excerpt weighted towards active compounds, which were near 2.8% of everything screened.
ASAP1 inh = ASAP1 ArfGAP inhibition; Q9ULH1; ASAP1-stimulated ARF1 GTP hydrolysis, GDP FP detection; inhibition, % at 16.5 µM; hit rate 0.19% among 360,000; in the data active = inhibition above about 25%
PAFAH1B3 inh = blocks human PAF acetylhydrolase 1B catalytic subunit 3; Q15102; recombinant PAFAH1B3, FP-rhodamine probe, fluorescence polarization; inhibition, % at 3.39 µM; hit rate 0.28% among 340,000;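 active = inhibition above the screen-wide average of all tested compounds plus 3 SD, cut at about 25% in these data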
Target sequence (Q15102 whole entry, looked up): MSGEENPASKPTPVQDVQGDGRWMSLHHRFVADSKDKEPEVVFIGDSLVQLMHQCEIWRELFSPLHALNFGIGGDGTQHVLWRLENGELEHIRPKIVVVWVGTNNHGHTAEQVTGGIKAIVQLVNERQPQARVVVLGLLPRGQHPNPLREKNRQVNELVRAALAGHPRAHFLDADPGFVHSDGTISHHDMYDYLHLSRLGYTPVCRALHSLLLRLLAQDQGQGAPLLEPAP
pPAFAH inh = inhibitors of human plasma PAF acetylhydrolase (pPAFAH) | hit rate 1.5% among 330,000 | recombinant pPAFAH, FP-rhodamine probe fluorescence polarization | AID 463082 | inhibition, % at 3.39 µM;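 active = inhibition above the mean inhibition across the screen plus 3 SD, cut at about 25% in these data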;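 note: inhibitors block binding of the rhodamine activity-based probe so polarization drops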
PAFAH2 inh = inhibitors of human PAFAH2 | Q99487 | recombinant PAFAH2, FP-rhodamine activity probe, fluorescence polarization | inhibition, % at 3.39 µM | hit rate 0.99% among 340,000;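 active = inhibition above the mean over all tested compounds plus 3 SD, cut at about 30% in these data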;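 note: inhibitors block probe labeling of enzyme so polarization drops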
ARFGAP1 inh = rat ARFGAP1 inhibition | Arfgap1-stimulated ARF1 GTP hydrolysis, GDP FP detection | Q62848 | hit rate 0.26% among 360,000 | inhibition, % at 16.5 µM | AID 651572;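 active = inhibition above a per-plate limit, mean inhibition of low control wells plus 3 SD, cut at about 25% in these data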
Target sequence (Q62848 1-136 limits assumed): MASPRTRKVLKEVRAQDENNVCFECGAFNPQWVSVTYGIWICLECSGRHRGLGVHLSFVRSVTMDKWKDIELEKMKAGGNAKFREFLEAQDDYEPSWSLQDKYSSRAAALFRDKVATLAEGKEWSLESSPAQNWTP
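system = rat Arfgap1 catalytic domain, aa 1-136 | technique = FP, GDP Alexa 633 tracer displaced from anti-GDP antibody, 620/688 nm | compound = one concentration, 16.5 µM, DMSO 1.26% | medium = HEPES-based buffer, pH 7.5 | timing = compound-enzyme preincubation 20 min, reaction 120 min, detection 60 min, 25 °C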
PAFAH1B2 FP inh = PAFAH1B2 (human) inhibition; recombinant PAFAH1B2, FP-rhodamine activity probe, fluorescence polarization; AID 492953; inhibition, % at 3.39 µM; hit rate 1.2% among 340,000;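 active = inhibition above the mean of all tested compounds plus 3 SD, cut at about 24% in these data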
Target sequence (P68402 whole entry, looked up): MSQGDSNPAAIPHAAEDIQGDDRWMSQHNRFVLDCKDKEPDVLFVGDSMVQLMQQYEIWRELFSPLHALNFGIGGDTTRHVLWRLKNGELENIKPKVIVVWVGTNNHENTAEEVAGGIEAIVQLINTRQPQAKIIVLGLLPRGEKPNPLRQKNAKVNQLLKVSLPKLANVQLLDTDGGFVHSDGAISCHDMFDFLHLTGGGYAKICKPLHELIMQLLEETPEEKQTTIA
Large screens that a line does not name were inactive.

CN1CCN(C2=C(Cl)C(=O)C(c3cnc(N4CCCCC4)s3)=C(Cl)C2=O)CC1	pPAFAH inh 41 (no result: ASAP1 inh, ARFGAP1 inh)
COc1ccc(NCCC(O)c2ccc(Cl)cc2)cc1 (stereo unspecified)	none
Cc1cc(C(=O)Nc2ccc3c(c2)CCC3)ccc1[N+](=O)[O-]	none (no result: PAFAH1B3 inh, PAFAH2 inh, PAFAH1B2 FP inh)
CCc1ccc(C(=O)COC(=O)c2cccs2)cc1	none
CCc1ccc(CNc2ccc(N3CCN(C(C)=O)CC3)cc2)cc1	pPAFAH inh 30
Cc1ccc(NC(=O)O/N=C/c2ccc(Br)cc2)cc1	PAFAH1B2 FP inh 58
FC(F)Oc1ccc(N=C2SCC3CCCCN23)cc1 (stereo unspecified)	pPAFAH inh 33
O=C(N=Nc1c(O)[nH]c2ccc([N+](=O)[O-])cc12)c1ccccc1Cl	none
O=C(c1ccccc1Oc1ccc(C(F)(F)F)cc1[N+](=O)[O-])N1CCOCC1	none
CCCCn1c2nc3ccccc3nc2c2c(=N)oc(C)nc21	none (no result: pPAFAH inh)
Cc1ccc(S(=O)(=O)N2CCOC2CNC(=O)C(=O)NCc2ccc(Cl)cc2)cc1 (stereo unspecified)	PAFAH1B2 FP inh 29
O=C1c2cccc3c(N4CCCCC4)ccc(c23)C(=O)N1c1ccccn1	none
Cc1ccc(Sc2ccc(/C=C3/C(=O)NN(c4ccccc4)C3=O)o2)cc1	PAFAH1B2 FP inh 36
COc1ccc(OCc2cccc(C(=O)Nn3cc([N+](=O)[O-])cn3)c2)cc1	PAFAH1B2 FP inh 29
CCOc1cc(C(=O)OCc2ccc([N+](=O)[O-])cc2)ccc1OCC(=O)N1CCOCC1	none
O=C1CC(c2cccc([N+](=O)[O-])c2)c2cc3c(cc2N1)CCC3 (stereo unspecified)	none
CCC(=O)Nc1c(C#N)c2nc3ccccc3nc2n1C1CCCCC1	none
COc1ccc(C2CC(=O)Oc3cc(O)ccc32)cc1 (stereo unspecified)	none
CC(C)C1NCCc2c1sc1ccccc21 (stereo unspecified)	none
COc1cc(/C=N/O)ccc1Oc1cnccn1	none
Cc1cccc(C(=O)NCCC(=O)NCc2ccccc2Cl)c1	none
NC(=O)NC(=O)COC(=O)/C=C/c1cccc(Br)c1	none
Cc1ccc(S(=O)(=O)N2CCC(C(=O)N3CCN(c4ccccn4)CC3)CC2)cc1	none
C[C@H](NC(=O)c1nc[nH]c1C(=O)NCC(=O)OCc1ccccc1)c1ccccc1	PAFAH1B2 FP inh 34
Cc1c(C)c(C)c(C(=O)c2ccc(NC(=O)c3ccccc3C(=O)O)cc2)c(C)c1C	PAFAH1B3 inh 141, PAFAH2 inh 167, PAFAH1B2 FP inh 109
O=C(O)c1cc(NC(=S)NC(=O)C(c2ccccc2)c2ccccc2)ccc1Cl	PAFAH1B2 FP inh 32
O=C(CCNS(=O)(=O)c1ccccc1)NCCCSc1ccccc1	PAFAH1B2 FP inh 36
COC(=O)C[C@H]1C=C[C@@H](NC(=O)Cc2cccnc2)[C@@H](CO)O1	none (no result: PAFAH1B3 inh, pPAFAH inh, PAFAH2 inh, PAFAH1B2 FP inh)
Cc1cc(C)nc(NS(=O)(=O)c2ccc(NC(=O)c3ccccc3Br)cc2)n1	none (no result: PAFAH1B3 inh, pPAFAH inh, PAFAH2 inh, PAFAH1B2 FP inh)
O=C(CSc1ccc2ccccc2c1)NCCc1ccc(O)c(O)c1	pPAFAH inh 27
CC(=O)Nc1ccc(Nc2nc(-c3ccccc3)nc3ccccc23)cc1	pPAFAH inh 28
CCCCC(=O)N(C)c1c(CC)nc2c(OCCOc3ccc(F)cc3)cccn12	none (no result: PAFAH1B3 inh, pPAFAH inh, PAFAH2 inh, PAFAH1B2 FP inh)
Cc1ccc2cc(CCNS(=O)(=O)c3ccc(Br)cc3)c(=O)[nH]c2c1C	PAFAH1B2 FP inh 30
O=C(OCc1c(F)cccc1Cl)c1cccc(S(=O)(=O)N2CCOCC2)c1	none
CC1CC(C)CN(C(=O)CN2C(=O)NC(c3ccccc3)(c3ccccc3)C2=O)C1 (stereo unspecified)	PAFAH1B2 FP inh 26
CC1(C)Oc2ccc3ccc(=O)oc3c2[C@@H](O)[C@@H]1O	none
CC1COCC(C)N1C1=C(Cl)C(=O)c2ccccc2C1=O (stereo unspecified)	PAFAH1B3 inh 44, PAFAH2 inh 43, PAFAH1B2 FP inh 35 (no result: pPAFAH inh)
Cc1ccc(C)c(C(=O)CN2C(=O)NC3(CCCCCC3)C2=O)c1	none (no result: pPAFAH inh)
COc1ccc(S(=O)(=O)Nc2ccccc2OC)cc1N=Nc1c(O)[nH]c(=S)[nH]c1=O	pPAFAH inh 26
O=S1(=O)CCOC[C@H](c2ccccc2)N1Cc1cccc(Cl)c1	PAFAH1B2 FP inh 29
O=C1OC(c2ccco2)=N/C1=C\c1ccc(-c2cccc(C(F)(F)F)c2)o1	pPAFAH inh 27
Cc1cc(C)cc(OCC(=O)OCC(=O)N(CC(C)C)c2c(N)n(Cc3ccccc3)c(=O)[nH]c2=O)c1	none
COc1ccc(C(=O)NNC(=O)c2snnc2C)cc1	none
CC(C)(C)c1ccc(OCC(=O)NCc2ccco2)c(Br)c1	pPAFAH inh 28
CC(=O)NCC(=O)N(c1ccccc1)C1(C(=O)NC2CCCCC2)CCCCC1	PAFAH1B2 FP inh 28
O=C(NCC(c1ccco1)N1CCCCC1)c1cccc(NS(=O)(=O)c2ccc(Br)cc2)c1 (stereo unspecified)	PAFAH1B2 FP inh 30
COC(=O)COc1cccc(NC(=O)C(c2ccccc2)c2ccccc2)c1	none
O=C(COc1ccc(S(=O)(=O)Nc2ccccc2)cc1)NCc1cccnc1	pPAFAH inh 29
O=C1NC[C@@H](CCCCN2C[C@H](Cc3ccc(O)cc3)N(CCc3ccccc3)C(=O)C2=O)N(Cc2ccccc2)C1=O	none (no result: PAFAH1B3 inh, pPAFAH inh, PAFAH2 inh, PAFAH1B2 FP inh)
Cc1ccc2c(c1)N(CC(=O)N1CCCC1)C(=O)CO2	none
C[C@@H]1CN([C@H](C)CO)C(=O)CCCn2nncc2CO[C@H]1CN(C)C(=O)OCc1ccccc1	none (no result: PAFAH1B3 inh, pPAFAH inh, PAFAH2 inh, PAFAH1B2 FP inh)
COC(=O)[C@@]12C[C@@H](CC(=O)NCC34CC5CC(CC(C5)C3)C4)C(=O)N(Cc3cccc4ccccc34)C1=CCC(C)(C)C2	none (no result: PAFAH1B3 inh, pPAFAH inh, PAFAH2 inh, PAFAH1B2 FP inh)
CCC(C)c1c(N)n(S(=O)(=O)c2ccc(C)cc2)oc1=O (stereo unspecified)	PAFAH1B2 FP inh 42 (no result: pPAFAH inh)
Cc1ccc(C(C)c2c(C)c([N+](=O)[O-])cc(C)c2[N+](=O)[O-])cn1 (stereo unspecified)	none
C=C1C(=O)[C@@]23[C@H](O)C[C@@H]4C(C)(C)CC[C@H](O)[C@@]4(C)[C@@H]2CC[C@@H]1[C@H]3O	PAFAH1B2 FP inh 86
Cc1ccc(S(=O)(=O)N2[C@@H](c3ccc(C(C)(C)C)cc3)C(C(=O)O)=CC[C@H]2c2ccc(C(C)C)cc2)cc1	PAFAH1B2 FP inh 83
O=C(COC(=O)c1cccnc1)NC1CCCc2ccccc21 (stereo unspecified)	none (no result: pPAFAH inh)
CC(C)NC(=O)NC(=O)COC(=O)c1cccc(OC(F)F)c1	none
CCSc1nc(C)c(C)c(=O)[nH]1	none (no result: pPAFAH inh)
CC(C)(C)c1ccc(C(=O)CC(Sc2ccc(Cl)cc2)C(=O)O)cc1 (stereo unspecified)	PAFAH2 inh 40, PAFAH1B2 FP inh 83
CCCCNc1c(-c2cccc(-c3ccc(OC)cc3)c2)nc2ccc(C)cn12	pPAFAH inh 25
O=C(CCCN1C(=O)/C(=C\c2ccco2)SC1=S)Nc1ccc2ccccc2c1	pPAFAH inh 28
CC1=C/C(=C(\c2ccc(O)c(C)c2)c2ccccc2S(=O)(=O)O)C=CC1=O	none
CC(C)NC(=O)C1(C)CSCC(=O)N1Cc1cccc(C(F)(F)F)c1 (stereo unspecified)	none (no result: PAFAH1B3 inh, pPAFAH inh, PAFAH2 inh, PAFAH1B2 FP inh)
CCN(CC)c1nc2c3c(nc4c(c3c1C#N)CC(=O)N4c1ccc(Cl)cc1)NC(C)=N2	pPAFAH inh 64

Compound activity as filed in PubChem BioAssay.
